# Laboratory results reported in ChEMBL document CHEMBL2440109, “Synthesis and antimycobacterial activity of isoniazid derivatives from renewable fatty acids” (2013).
# Test system: Mycobacterium tuberculosis
# Experiment: Antimycobacterial activity against Mycobacterium tuberculosis H37Rv ATCC 27294 after 7 days by REMA assay
# Assay type: functional
# Conditions: H37Rv ATCC 27294, 168 h
# Method in brief: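 MIC by resazurin microtiter assay. Bacteria suspended in sterile water with glass beads, vortexed, turbidity set to McFarland tube 1 (3.2 × 10^6 CFU/mL), then diluted 1:20 in Middlebrook 7H9. Compounds in DMSO, two-fold serial dilutions (100.0-3.2 µg/mL) in 7H9 with 10% OADC. Incubated 37 °C for 7 days, resazurin added, further 2 days at 37 °C. MIC read from colour change.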
row,Structure (SMILES),MIC
1,CO[C@H]1/C=C/O[C@@]2(C)Oc3c(C)c(O)c4c(O)c(c(/C=N/N5CCN(C)CC5)c(O)c4c3C2=O)NC(=O)/C(C)=C\C=C\[C@H](C)[C@H](O)[C@@H](C)[C@@H](O)[C@@H](C)[C@H](OC(C)=O)[C@@H]1C [RIFAMPIN],0.03 µg/mL
2,CCCCCCCCCCCCCCCC(=O)NNC(=O)c1ccncc1,0.015 µg/mL
3,CCCCCC[C@@H](O)C/C=C\CCCCCCCC(=O)NNC(=O)c1ccncc1,0.03 µg/mL
4,CCCCCCCC/C=C\CCCCCCCC(=O)NNC(=O)c1ccncc1,0.015 µg/mL
5,CCCCCCCC/C=C\CCCCCCCC(=O)O [OLEIC ACID],100 µg/mL
6,CC/C=C\C/C=C\C/C=C\CCCCCCCC(=O)NNC(=O)c1ccncc1,0.06 µg/mL
7,CCCCCCCCCCCCCCCCCC(=O)NNC(=O)c1ccncc1,0.03 µg/mL
8,CCCCCCCC/C=C/CCCCCCCC(=O)NNC(=O)c1ccncc1,0.03 µg/mL
9,CCCCC/C=C\C/C=C\CCCCCCCC(=O)NNC(=O)c1ccncc1,0.125 µg/mL
10,NNC(=O)c1ccncc1 [ISONIAZID],0.06 µg/mL
11,CCCCCCCC/C=C\CCCCCCCC(=O)NN [OLEOHYDRAZIDE],50 µg/mL
